According to ChEMBL document CHEMBL5724801, “EUbOPEN Chemogenomics Library - Multiplex” (2024):
“And” between values parts separate entries of the source, which are not always exact repeats. Equal values may be shown once.

Legend:
Fibroblast = assay: Multiplex assay against human fibroblast; format: toxicity, cell-based
Outline: (§1)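 Values for tubulin, mitochondrial-mass and membrane-permeability phenotypes are per cents of cells with healthy nuclei. These cells were identified by CellPathfinder machine-learning gating of live cells that had been stained at seeding with Hoechst33342, BioTracker Green Microtubule Cytoskeleton Dye, MitoTracker Red and Annexin V Alexa Fluor 680 and imaged on a CQ1 microscope at 37°C and 5% CO2 after compound addition. The gating first set Hoechst high-intensity objects apart from normal cells, then split normal cells into healthy, pyknosed or fragmented nuclei, and pyknosed cells into mitotic or apoptotic.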

HEK-293T = assay: Multiplex assay against HEK293T; format: toxicity, cell-based; conditions: human; outline: as §1
[1] = 12 h, 1 µM, compound concentration 1 uM
[2] = 12 h, 10 µM, compound concentration 10 uM
[3] = 24 h, 1 µM, compound concentration 1 uM
[4] = 24 h, 10 µM, compound concentration 10 uM
[5] = 48 h, 1 µM, compound concentration 1 uM
[6] = 48 h, 10 µM, compound concentration 10 uM

## COc1cc2ncnc(Nc3ccc(Oc4ccccc4)cc3C)c2cc1OC.Cl
Fibroblast; [1]
  Population Apoptotic (%): 11.11% and 23.33%
  Population Fragmented Nuclei (%): 12.3% and 7.85%
  Population Healthy Nuclei (%): 63.64% and 76.44%
  Population Hoechst High Intensity Objects (%): 0%
  Population Membrane Permeable-Phenotype (%): 5.04% and 3.42%
  Population Mitochondria Different-Phenotype (%): 8.4% and 12.33%
  Population Mitotic Cells (%): 88.89% and 76.67%
  Population Normal (%): 100%
  Population Pyknosed Nuclei (%): 24.06% and 15.71%
  Population Tubulin-Different-Phenotype (%): 15.13% and 13.7%
  Total Cell Count: 187 and 191
Fibroblast; [2]
  Population Apoptotic (%): 10.77% and 17.02%
  Population Fragmented Nuclei (%): 14.61% and 11.16%
  Population Healthy Nuclei (%): 48.88% and 68.67%
  Population Hoechst High Intensity Objects (%): 0%
  Population Membrane Permeable-Phenotype (%): 3.45% and 10.62%
  Population Mitochondria Different-Phenotype (%): 29.89% and 25%
  Population Mitotic Cells (%): 89.23% and 82.98%
  Population Normal (%): 100%
  Population Pyknosed Nuclei (%): 36.52% and 20.17%
  Population Tubulin-Different-Phenotype (%): 58.62% and 66.88%
  Total Cell Count: 178 and 233
Fibroblast; [3]
  Population Apoptotic (%): 0% and 16.67%
  Population Fragmented Nuclei (%): 10.95% and 4.57%
  Population Healthy Nuclei (%): 74.29% and 80.2%
  Population Hoechst High Intensity Objects (%): 0%
  Population Membrane Permeable-Phenotype (%): 5.77% and 1.9%
  Population Mitochondria Different-Phenotype (%): 7.05% and 6.33%
  Population Mitotic Cells (%): 100% and 83.33%
  Population Normal (%): 100%
  Population Pyknosed Nuclei (%): 14.76% and 15.23%
  Population Tubulin-Different-Phenotype (%): 15.38% and 12.66%
  Total Cell Count: 210 and 197
Fibroblast; [4]
  Population Fragmented Nuclei (%): 20.69% and 12.5%
  Population Healthy Nuclei (%): 59.48% and 79.49%
  Population Hoechst High Intensity Objects (%): 0%
  Population Membrane Permeable-Phenotype (%): 4.35% and 4.03%
  Population Mitochondria Different-Phenotype (%): 25.36% and 23.39%
  Population Mitotic Cells (%): 95.65% and 76%
  Population Normal (%): 100%
  Population Pyknosed Nuclei (%): 19.83% and 8.01%
  Population Tubulin-Different-Phenotype (%): 65.22% and 70.16%
  Total Cell Count: 232 and 312
Fibroblast; [5]
  Population Apoptotic (%): 14.29% and 18.75%
  Population Fragmented Nuclei (%): 14.46% and 12.14%
  Population Healthy Nuclei (%): 77.11% and 80.1%
  Population Hoechst High Intensity Objects (%): 0%
  Population Membrane Permeable-Phenotype (%): 1.04% and 1.21%
  Population Mitochondria Different-Phenotype (%): 11.98% and 4.85%
  Population Mitotic Cells (%): 85.71% and 81.25%
  Population Normal (%): 100%
  Population Pyknosed Nuclei (%): 8.43% and 7.77%
  Population Tubulin-Different-Phenotype (%): 8.33% and 15.76%
  Total Cell Count: 249 and 206
Fibroblast; [6]
  Population Apoptotic (%): 14.29% and 28.57%
  Population Fragmented Nuclei (%): 17.05% and 16.67%
  Population Healthy Nuclei (%): 78.98% and 81.45%
  Population Hoechst High Intensity Objects (%): 0%
  Population Membrane Permeable-Phenotype (%): 4.68% and 4.95%
  Population Mitochondria Different-Phenotype (%): 11.15% and 6.93%
  Population Mitotic Cells (%): 85.71% and 71.43%
  Population Normal (%): 100%
  Population Pyknosed Nuclei (%): 3.98% and 1.88%
  Population Tubulin-Different-Phenotype (%): 51.8% and 63.04%
  Total Cell Count: 352 and 372
HEK-293T; [1]
  Population Apoptotic (%): 9.24% and 8.93%
  Population Fragmented Nuclei (%): 2.79% and 1.37%
  Population Healthy Nuclei (%): 50.51% and 21.92%
  Population Hoechst High Intensity Objects (%): 0%
  Population Membrane Permeable-Phenotype (%): 1.51% and 0%
  Population Mitochondria Different-Phenotype (%): 24.62% and 9.38%
  Population Mitotic Cells (%): 90.76% and 91.07%
  Population Normal (%): 100%
  Population Pyknosed Nuclei (%): 46.7% and 76.71%
  Population Tubulin-Different-Phenotype (%): 6.53% and 18.75%
  Total Cell Count: 394 and 146
HEK-293T; [2]
  Population Apoptotic (%): 10.53% and 18.75%
  Population Fragmented Nuclei (%): 1.92% and 2.05%
  Population Hoechst High Intensity Objects (%): 0%
  Population Membrane Permeable-Phenotype (%): 0.6% and 0%
  Population Mitochondria Different-Phenotype (%): 17.86% and 20%
  Population Mitotic Cells (%): 89.47% and 81.25%
  Population Normal (%): 100%
  Population Pyknosed Nuclei (%): 52.05% and 87.67%
  Total Cell Count: 365 and 146
HEK-293T; [3]
  Population Apoptotic (%): 18.7% and 16.84%
  Population Fragmented Nuclei (%): 0.78% and 1.86%
  Population Healthy Nuclei (%): 80.12% and 39.13%
  Population Hoechst High Intensity Objects (%): 0%
